Results as given in the EternaBench riboswitch data.

Tested on: MS2 coat protein
Assay: apparent Kd, MS2 coat protein; higher = weaker binding; RNA-MaP array; FMN 200 µM where present
In short: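 Green signal from SNAP-549-labelled MS2 coat protein was normalised to red-channel RNA signal and to the median Fmax of control clusters. The protein was titrated from 0.7 or 1.5 nM, doubling to 3 µM, without and then with constant ligand, over designs transcribed by stalled E. coli RNA polymerase on Illumina sequencing-chip clusters, in 100 mM Tris-HCl pH 7.5, 80 mM KCl, 4 mM MgCl2, BSA, DTT, yeast tRNA and Tween-20. The apparent Kd is the median of filtered per-cluster binding-curve fits.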

[1] = designed as: OFF switch for flavin mononucleotide, no ligand
[2] = ligand present: flavin mononucleotide, designed as: OFF switch for flavin mononucleotide
[3] = designed as: ON switch for flavin mononucleotide, no ligand
[4] = ligand present: flavin mononucleotide, designed as: ON switch for flavin mononucleotide

Row | Sequence | apparent Kd [1] [µM] | apparent Kd [2] [µM] | apparent Kd [3] [µM] | apparent Kd [4] [µM]
1 | CCAGCAACAUGAGGAUCACCCAUGUAGGAUAUCGCUAUUGUAAUCAUGAAACAUGAUUACAAUAGCGAGAAGGACAUAUGCUUU | 0.011 | 0.012 |  | 
2 | AAUUUAAUACAUGAGGAUCACCCAUGUAAUACUUGUAAGAUCAAGGAUAUCAGCUCGAUUAGAGCUGAGAAGGUGAUCACAUGU |  |  | 0.0731 | 0.204
3 | GGUUGGCGAGGAUAUACAUGAGGAUCACCCAUGUGGUCCUGUGGCUGGUCAAAACUUUGUAGAAGGCGCGGGUC | 0.0831 | 0.101 |  | 
4 | CUGAGUAGUCAGGAUAUGUGGUACAAAAGUACUGCAGAAGGGAUUACAUGAGGAUCACCCAUGUUUUCUUCAUG |  | 0.125 |  | 
5 | AUAUUUGUGUAGAAGGUACGUGAUUAGUCAAAGUAAGGAUAUACUGACAUGAGGAUCACCCAUGUUUAAAUAGUUAAAUGUUCU |  |  | 0.0109 | 0.00801
6 | GUGGAGUACGUAGGAUAUGUAGGAUAUUCCUACAUGAGGAUCACCCAUGUUAGCAUGGAAGAAGGACAGAAGGACGUGCUCCAG |  |  | 1.18 | 0.015
7 | CGCCGCACCGGCCUGCGGCAGGGUCAGGAUAUACAUGAGGAUCACCCAUGUGAACGGUGCCCUAUGUAGAAGGGACGAAAAGAA | 0.0228 | 0.0375 |  | 
8 | AUACUCAUGUAAGGAUAUGCAGCCGUUUCGGCUGCAGAAGGUACUAUAAUACAUGAGGAUCACCCAUGUCUUUUUAAUUUAGAC |  |  | 0.153 | 0.0399
9 | UCCUUGUCCUGAGGAUAUCCGUGGUGACCGAAAGGAGAAGGCAGGACAUGAGGAUCACCCAUGUACCCAGAAAACGUGCAGAGU | 0.0665 | 0.458 |  | 
10 | GCCAACUAAUGAGGAUAUGGCACCUUAUUGGUGCCAGAAGGCAUGUCAAUUGACAUGAGGAUCACCCAUGUAUUAUAGUUGGCG |  |  | 0.878 | 0.109
11 | AAAACGAUGUGAGGAUAUCACCGCUGUGACGGCUGAGAAGGCACAUGAGGAUCACCCAUGUGCAGGCGUGUGUGGGUAAUCCUA | 0.109 | 0.0948 |  | 
12 | AAUUAGUGAGGAUAUACGGGAGGGAGGGAGGGAGGGAGGGAGUAGAAGGCACAUGAGGAUCACCCAUGUAAUUA | 0.0151 | 0.0227 |  | 
13 | GUUGCUUUCCGAGGAUAUUCUGGGCGUGGUUAUACAUGAGGAUCACCCAUGUGGCGGUUGCCUAGGGAGAAGGCGGGCUGCUUC |  |  | 0.0203 | 0.0179
14 | GGGUACAUCUGAGGAUAUCAUGUAAAUACAUGAGGAUCACCCAUGUCGAUGGAGACAUCGGAGAUUGAGAAGGCCGAUGUACCG |  |  | 0.263 | 0.014
15 | GUAUAUAUGUGGUACAUGAGGAUCACCCAUGUGUCUUUACAUGAGGAUAUGGAUUCUAAUUGGAUCCAGAAGGCAUGUAUAUAC |  |  | 0.033 | 0.0237
16 | GCAUUUUAUGCAGGAUAUUGUCUUUGGAUUAAACAAGAAGGGCAUAACAUGAGGAUCACCCAUGUUUUAUAGGUAUAUAUGUUC | 0.0142 | 0.0216 |  | 
17 | AACAAACAUGAGGAUCACCCAUGUCAGGAUAUCCGAAAUAAAGAAACAAUAAUAAUAAGGAGAAGGGACUAAAU | 0.0536 | 0.0555 |  | 
18 | UUGUAGGAGACAGGAUAUGUACGGAAGGUUCACGUACAUGAGGAUCACCCAUGUCCAGACUUCAGACAGAAGGGUCACCAGGUG |  |  | 0.113 | 0.0172
19 | CGAUCCCUGUAGAAGGGAGCACCGCAAAACGUGAACCGGUCGCACCGGUGCUUAGGAUAUACAUGAGGAUCACCCAUGUAAAGG | 0.0153 | 0.0203 |  | 
20 | CCGGAUAUGCAGGAUAUCGUAUCGGAUACGAUACGAGAAGGGUAUACAUGAGGAUCACCCAUGUGUCCUACCGG | 0.0228 | 0.0315 |  | 
21 | AUUUUAAAGGGAGGAUAUACAUGAGGAUCACCCAUGUAAACAUGAGGAUCACCCUUGUAAACAAUGUAGAAGGCCUAAAUCUAU | 0.013 | 0.0161 |  | 
22 | ACAUAAAUUCGAGGAUAUCGGUGAAAUAAUUUACGAGAAGGCGAUAAUAGUUAUAAACUUAUAGACAUGAGGAUCACCCAUGUA |  |  | 0.0316 | 0.0324
23 | AAAAAACAUGAGGAUCACCCAUGUCGAAAGACAUGAGGAUAUGUGUGGAAACCAUACUAUACAGAAGGCAUAAAAA |  |  | 0.0378 | 0.371
24 | ACGUGUAAUACAGGAUAUGUAUUGGAUUAAUCAACCAGUUAUUAAGUAACGACAGAAGGGUAUACAUGAGGAUCACCCAUGUUA | 0.0243 | 0.0202 |  | 
25 | UUAUUUAUACAAGGAUAUCUAUUGUUAAUUCGACUUACAUGAGGAUCACCCAUGUUUUUAUGUUUAGAGAAGGUGUAUUUUCAG |  |  | 0.0904 | 0.0519
26 | AGAUCUCAAUAAGAUCCAAUACGAACAUGAGGAUCACCCAUGUAGGAUAUGCUAGAAGUAGAGUAGCAGAAGGACAAUUACCUU | 0.0199 | 0.0197 |  | 
27 | UUCAGGGAUCAAGGAUAUCUAUACUCAUGCGGACAUGAGGAUCACCCAUGUUGAUUACCCAUGAGGGAGAAGGUGAACAUGAGG |  |  | 0.0313 | 0.0187
28 | GCUACAUAUAUUAAGUAUGAUUAACUAGAAGGUAGAUACAUGAGGAUCACCCAUGUUAAGAGUUCUAAGGAUAUAGUUUGUAGC |  |  | 0.113 | 0.0566

Row | Sequence | apparent Kd [1] [µM] | apparent Kd [2] [µM] | apparent Kd [3] [µM] | apparent Kd [4] [µM]
29 | GCAUAUAUAUAAGGAUAUGCAUCACUGAGAAAUUUAGUGAGGAAGAUCACAUGAGGAUCACCCAUGUAGAAGGUAUAUAUGUGC | 0.00818 | 0.046 |  | 
30 | AAAAGACAUGAGGAUCACCCAUGUCAAAACAUAGGAGGAUAUGUCUUGAAAAAAGACUUGACAGAAGGCCUUUGUC |  |  | 0.0179 | 0.0158
31 | AGUCGGAGCAGAGGAUAUACAUGAGGAUCACCCAUGUAAUAAAUCCAAGCCUGGAAACAGGCAAUGUAGAAGGCUGCUCCGACA | 0.0168 | 0.0788 |  | 
32 | UAUUAGUAAGGAUAUGAGACGUAGGACGCAAGUCCUACGUCUCAGAAGGUACAUGAGGAUCACCCAUGUUUAUU | 0.0181 | 0.0244 |  | 
33 | UGCAUGUAAGGAUAUGCAACCGGCGCUCAUUCGCCGGUCAAGCAGAAGGUACAUGAGGAUCACCCAUGUGUCCG | 0.0313 | 0.139 |  | 
34 | GCAGGUCGGAAGGAUAUGAAUCUGCUCGCAGUUUCAGAAGGUCUGACAUGAGGAUCACCCAUGUUGGGCGCAUC | 0.0565 | 0.236 |  | 
35 | GGUACCAACACAGGAUAUGCUUUCCUUUGGGAAGCAGAAGGGUGAAAACAUGAGGAUCACCCAUGUGGUACCGGGCGUGAGCCC |  |  | 0.534 | 0.039
36 | GUGCUCGUGUAAGGAUAUGCAGCCGUUUCGGCUGCAGAAGGUACUAUAAUACAUGAGGAUCACCCAUGUCUCUAUAAUUUGGUG |  |  | 0.148 | 0.214
37 | UCGUUUUUUGAGGAUAUGCGACGUUUUUUCGUCGUAGAAGGCGAUACAUGAGGAUCACCCAUGUUUAUGGGCAU | 0.19 | 0.318 |  | 
38 | AGUGUGUGGCAGGAUAUUCUGUUGGUUCGGGCAGAAGAAGGGUCUACAUGAGGAUCACCCAUGUAAGCGGUUGA | 0.205 | 0.486 |  | 
39 | UCUACGUAAAUUCAUCAAUACAGAAAGGAUAUGAAAUACAUGAGGAUCACCCAUGUGCAUGGGAAUUAGAAGGUUCAAUUAACU | 0.202 | 0.104 |  | 
40 | CCAACCGUAGGAUAUUCCAAGUCCGACAUGAGGAUCACCCAUGUGUUUCUCUGCGAUUUAGGAGAAGGGCGGUUGG | 0.349 | 0.474 |  | 
41 | GUAGAGUAGUGAGGAUAUACGAGAUCGAUAGAUCGGCGAUCCAAUAAUACAUGAGGAUCACCCAUGUAGAAGGCACUUCUCUAC | 0.00779 | 0.116 |  | 
42 | GGGCUCGGAGGAUAUACAUGAGGAUCACCCAUGUAGGGCUCGGGUAUUCUCGGGCUCUGUAGAAGGUCGGGCUC | 0.0203 | 0.0233 |  | 
43 | GUACCUUAUGAGAAGGCGAUCAUGAAACAUGAUCGAGGAUAUCAUGUAAACAUGAGGAUCACCCAUGUAUGGGUAUUAUGGUAG |  |  | 0.0408 | 0.0113
44 | AAUUAUUAUUGAGGAUAUCGUAUUGAAAUAAUAUGAGAAGGCGGGAUAAACAUGAGGAUCACCCAUGUGAGCCUGAUGCUUGUG | 0.0166 | 0.0163 |  | 
45 | AAACAUGUCCGAGGAUAUCUGGAAACAUUUUCAAGAGAAGGCGGACAUGAGGAUCACCCAUGUCUCUCCUCAUCAACUACAAUU | 0.00831 | 0.0581 |  | 
46 | GCAUCCAUAGUGAGGAUAUACCUCUGGAUACAUAGGUAGAAGGCACAUGAGGAUCACCCAUGUUCCUAGGAUGC | 0.0203 | 0.0401 |  | 
47 | UGGUACUAGGGAGGAUAUGGGAAGAUACAUGAGGAUCACCCAUGUUUAAGAAUGCGGAGAGGCAACUAGAAGGCCCUAGUACCU |  |  | 0.351 | 0.0189
48 | GUCAGCUCGUGAGGAUAUACAACACUGCUUCGGCUGUGUAUUAAGAUCACAUGAGGAUCACCCAUGUAGAAGGCACGAGCUGAU | 0.0135 | 0.202 |  | 
49 | GGAUGACAAAGUCAUCCUAUUCGAACAUGAGGAUCACCCAUGUAGGAUAUGCAACUCAAAGAGUUGCAGAAGGACAUGUGCCUU | 0.0309 | 0.153 |  | 
50 | GAUUAACAUGAGGAUCACCCAUGUCGUUUUAUGGGAGGAUAUACGUGGACCGUAGUCCGCGUAGAAGGCCUAAUUG |  |  | 0.125 | 0.0304
51 | GUAGCUAUCGGAGGAUAUUCAUACCGGAAACGGACAUGAGGAUCACCCAUGUGGCGAAAGCCCUGGGAGAAGGCCGAUAGCUAC |  |  | 0.382 | 0.259
52 | AAAAACUAAGGAUAUACAUGAGGAUCACCCAUGUAAAAAAUGCAUGGGAAAACCUCAUGUAGAAGGUAGAAAAA | 0.0206 | 0.0172 |  | 
53 | CUAGCUAUCGGAGGAUAUUCAUACCGGAAACGGACAUGAGGAUCACCCAUGUGGCGAAAGCCAUGGGAGAAGGCCGAUAGCUAG |  |  | 1.64 | 0.133
54 | ACAUAUAUUCGAGGAUAUCGGUGAUAAAUUUUACGAGAAGGCGAUAAAAGAUAUAAUCUUAUAGACAUGAGGAUCACCCAUGUA |  |  | 0.0273 | 0.0272
55 | AACGUCCUAGGAUAUACGCUGGGACUCGCCAUGUGGGCCCUACAUGAGGAUCACCCAUGUAGAAGGAGGACAUG | 0.0195 | 0.0129 |  | 
